Source: PubChem BioAssay (Sanford-Burnham Center for Chemical Genomics)
Hits are enriched below; roughly 1.9% of the tested compounds scored in any of these assays.
LMPTP inh: blocks human LMPTP phosphatase | P24666 | recombinant LMPTP-A, OMFP fluorogenic substrate, fluorescence intensity | inhibition, % at 20 µM | 360,000 compounds, 0.22% hits;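 active means compounds that cut the enzyme signal by at least half of the control window in the single-dose screen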;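 further: plate controls were DMSO wells with enzyme plus substrate for no effect and substrate without enzyme for full effect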
Target sequence (P24666 whole entry, looked up): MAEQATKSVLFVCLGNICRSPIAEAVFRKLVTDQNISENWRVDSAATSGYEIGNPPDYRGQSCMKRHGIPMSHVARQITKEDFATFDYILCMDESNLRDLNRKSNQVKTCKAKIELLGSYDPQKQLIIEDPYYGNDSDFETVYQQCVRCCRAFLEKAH
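Material: LMPTP-A; amount: 0.625 nM enzyme; doses: single 20 µM dose; times: reaction 50 min, room temperature, dark; technique: fluorescence intensity of OMFP turnover product; benchmarks: no-enzyme and uninhibited controls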
STEP block: blocks human striatal-enriched tyrosine phosphatase | P54829 | 360,000 compounds, 0.25% hits | recombinant STEP, OMFP fluorogenic substrate, fluorescence | inhibition, % at 20 µM;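 active means inhibition at 20 µM, scaled per plate between control wells, above about 37%, limit read from the data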;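 further: 0% = DMSO with enzyme and substrate and 100% = substrate only without enzyme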
Target sequence (P54829 whole entry, looked up): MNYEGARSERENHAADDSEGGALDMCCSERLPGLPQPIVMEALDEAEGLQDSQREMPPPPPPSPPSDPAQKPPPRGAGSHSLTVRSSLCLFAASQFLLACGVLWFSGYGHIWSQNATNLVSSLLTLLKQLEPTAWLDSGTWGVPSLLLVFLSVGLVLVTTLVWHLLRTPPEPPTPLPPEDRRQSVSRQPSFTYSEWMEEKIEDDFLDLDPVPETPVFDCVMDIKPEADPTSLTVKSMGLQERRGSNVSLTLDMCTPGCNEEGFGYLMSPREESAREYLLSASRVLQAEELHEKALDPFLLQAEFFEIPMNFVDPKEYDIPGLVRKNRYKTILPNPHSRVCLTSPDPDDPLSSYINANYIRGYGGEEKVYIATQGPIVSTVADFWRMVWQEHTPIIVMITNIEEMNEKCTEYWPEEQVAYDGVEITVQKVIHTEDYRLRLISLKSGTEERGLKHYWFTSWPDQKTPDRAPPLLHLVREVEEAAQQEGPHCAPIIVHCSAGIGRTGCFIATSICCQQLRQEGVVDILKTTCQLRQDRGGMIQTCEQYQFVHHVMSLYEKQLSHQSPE
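System: isolated STEP enzyme; schedule: 20 min enzyme reaction at room temperature, protected from light; medium: Bis-Tris buffer pH 6.0, 2.5 mM DTT, 0.005% Tween 20; signal: fluorescence, 480/540 nm; dosing: single compound dose of 20 µM, 1% DMSO final; also added: OMFP substrate, 25 µM final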
Scp1 inh: blocks human Scp-1 phosphatase activity | Q9GZU7 | Recombinant Scp1, phosphopeptide, malachite green phosphate absorbance | inhibition, % at 20 µM | 340,000 compounds, 0.88% hits | AID 493091;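 active means inhibition above about 50% at 20 µM, limit read from the data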;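 further: plate controls were DMSO wells with enzyme for no effect and wells lacking enzyme for full effect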
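Material – SCP-1 phosphatase catalytic domain, residues 76-261 · Buffer or medium – Acidic Tris acetate buffer with magnesium and detergent · Also added – Phospho 17-mer peptide substrate · Compound – single 20 µM dose, 1% DMSO · Times – 45 min room-temperature reaction, 5 min colour, 30 min stabiliser · Technique – Phosphate-binding colour reagent, absorbance read at 630 nm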
SUMO1-SIM PPI: alters human SUMO1 binding to SIM partners; P63165; SUMO1 binding to a labelled peptide, TR-FRET, 1 h; inhibition, % at 20 µM; 360,000 compounds, 0.33% hits; AID 602429; in the data active means inhibition above about 37%
FAS TE block: FAS thioesterase (human) inhibition; AID 602261; inhibition, % at 15 µM; recombinant FAS-TE, OMFH fluorogenic substrate, fluorescence endpoint; 360,000 compounds, 0.67% hits; P49327;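 active means compounds whose normalised, plate-corrected inhibition of enzyme fluorescence in the single-dose primary screen is 50% or more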;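 further: 0% = DMSO with enzyme and 100% = substrate without enzyme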
Scp1 confirm: confirmation of human Scp-1 phosphatase inhibitors; shares compounds with Scp1 inh; recombinant SCP-1 catalytic domain, phosphate release, malachite green absorbance; inhibition, % at 20 µM; 2,500 compounds, 61% hits;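 further: plate controls were DMSO with enzyme for no effect and buffer wells lacking enzyme for full effect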
Scp-1 MG ctr: interferes with malachite green readout, flagging false Scp-1 hits. AID 540313. 2,500 tested, under 10 active. shares compounds with Scp1 inh. apparent inhibition (interference), % at 20 µM. Colorimetric interference counterscreen, malachite green absorbance 630 nm;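 further: compounds added after enzyme reaction finished so only phosphate colour detection is probed; plate controls were DMSO wells with completed Scp-1 reaction for no effect and substrate wells lacking enzyme for full effect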
Scp-1 Tm shift: binds human Scp-1, shifting its melting temperature. shares compounds with Scp1 inh. Recombinant SCP1, Sypro Orange thermal shift Tm. thermal shift relative to vanadate control, % at 40 µM. 1,500 compounds, 25% hits. AID 540329;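 active means substances whose mean melting-temperature shift, as a percentage of the reference inhibitor's shift, reaches about 5.3%, limit read from the data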;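 further: 0% = Tm of DMSO wells and 100% = Tm with sodium orthovanadate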
STEP conf: STEP (human) phosphatase inhibition, single concentration confirmation. shares compounds with STEP block. recombinant STEP, OMFP fluorogenic substrate, fluorescence. inhibition, % at 20 µM. 520 compounds, 32% hits. AID 623866; call rule not given here;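 further: 0% = enzyme with substrate plus DMSO and 100% = substrate without enzyme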
* hit, by the source's call.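 How the source made its calls, unless noted: active means inhibition of at least 30% at 20 µM; inactive means the rest.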

Results for Cc1cc(NS(=O)(=O)c2ccc(Nc3nc(-c4ccc(C)c(C)c4)cs3)cc2)no1 ?
LMPTP inh: 2; STEP block: -6; Scp1 inh: -11; SUMO1-SIM PPI: 19; FAS TE block: 34

How did COc1cc(/C=N/NC(=O)c2ccccc2O)ccc1OCC(=O)Nc1ccccc1 do in these assays?
LMPTP inh: 38; STEP block: 62*; Scp1 inh: 63*; SUMO1-SIM PPI: 11; FAS TE block: 1; Scp1 confirm: 70*; Scp-1 MG ctr: -11; Scp-1 Tm shift: -5; STEP conf: 83*

What do the screens show for `O=C(O)c1cc(-c2ccco2)nn1-c1cccc(Cl)c1`?
LMPTP inh: 8; STEP block: 16; Scp1 inh: 66*; SUMO1-SIM PPI: 44*; FAS TE block: 0; Scp1 confirm: 58*; Scp-1 MG ctr: -15; Scp-1 Tm shift: 8.4*

How did C[N+]12CCCCC1[C@@H](CO)CCC2 (some centres not stated) do in these assays?
LMPTP inh: 0; STEP block: 1; Scp1 inh: 55*; SUMO1-SIM PPI: -5; FAS TE block: -5; Scp1 confirm: 4; Scp-1 MG ctr: -8

Results for CSCCC(C(=O)NCc1ccccc1)n1c(C2CCN(C(C)=O)CC2)nc2ccccc21 (configuration not stated) ?
LMPTP inh: -1; SUMO1-SIM PPI: 2

What do the screens show for `N#C/C(=C\c1ccc(OC(=O)c2ccc(Br)s2)cc1)c1nc2ccccc2[nH]1`?
LMPTP inh: 2; STEP block: 57*; Scp1 inh: 101*; SUMO1-SIM PPI: 3; FAS TE block: -8; Scp1 confirm: 52*; Scp-1 MG ctr: 0; Scp-1 Tm shift: 5.5*; STEP conf: 26

How did CC(=O)c1ccc(S(=O)(=O)Nc2cccc(-n3cnnn3)c2)cc1 do in these assays?
LMPTP inh: 18; STEP block: 97*; Scp1 inh: 77*; SUMO1-SIM PPI: 21; FAS TE block: -1; Scp1 confirm: 65*; Scp-1 MG ctr: -14; Scp-1 Tm shift: 2; STEP conf: 99*

Results for CC(=O)c1cc2cccc(OC3(C)CCN(Cc4ccc(-c5ccccn5)cc4)C3)c2o1 (configuration not stated) ?
LMPTP inh: 1; STEP block: -1; SUMO1-SIM PPI: -18; FAS TE block: 5

How did CCOc1ccc(/C=N/NC(=O)c2cc3c(OC)cccc3[nH]2)cc1 do in these assays?
LMPTP inh: 25; STEP block: 89*; Scp1 inh: 79*; SUMO1-SIM PPI: 15; FAS TE block: -10; Scp1 confirm: 58*; Scp-1 MG ctr: -13; Scp-1 Tm shift: 6.4*; STEP conf: 41*

Results for CCCN1C(=O)c2cc(C(=O)NC3CCCCCC3)ccc2C1O (configuration not stated) ?
LMPTP inh: -2; STEP block: -1; Scp1 inh: 60*; SUMO1-SIM PPI: -1; FAS TE block: -6; Scp1 confirm: -13; Scp-1 MG ctr: -6

Results for O=C(Nc1ccc2oc(-c3ccccc3F)nc2c1)c1ccc([N+](=O)[O-])o1 ?
LMPTP inh: 90*; STEP block: 99*; Scp1 inh: 101*; SUMO1-SIM PPI: 98*; FAS TE block: -3; Scp1 confirm: 95*; Scp-1 MG ctr: -7; Scp-1 Tm shift: -6; STEP conf: 16

What do the screens show for `Cc1cc(C)c2c(=O)[nH]c(SCC(=O)NCCc3ccccc3)nc2n1`?
LMPTP inh: -2; STEP block: 0; Scp1 inh: 67*; SUMO1-SIM PPI: 3; FAS TE block: -6; Scp1 confirm: -12; Scp-1 MG ctr: -12

How did Cc1ccccc1NC(=O)CN1C(=O)S/C(=C\c2ccc(-c3cc(C(=O)O)ccc3C)o2)C1=O do in these assays?
LMPTP inh: 48; STEP block: 6; Scp1 inh: 98*; SUMO1-SIM PPI: 11; FAS TE block: 3; Scp1 confirm: 69*; Scp-1 MG ctr: -16; Scp-1 Tm shift: -483

What do the screens show for `Cc1ccc(Cl)cc1-c1cc(C(=O)NCc2cc(C(F)(F)F)cc(C(F)(F)F)c2)[nH]n1`?
LMPTP inh: 1; STEP block: -2; SUMO1-SIM PPI: 1; FAS TE block: 17

What do the screens show for `Cc1cn(CC(=O)N[C@H](C)c2cccc3ccccc23)c(=O)[nH]c1=O`?
LMPTP inh: -2; STEP block: -2; Scp1 inh: 0; SUMO1-SIM PPI: 0; FAS TE block: -8; Scp1 confirm: -21; Scp-1 MG ctr: -20

What do the screens show for `O=C(C[n+]1cccc(/C=N/O)c1)NC(=O)Nc1ccccc1`?
LMPTP inh: 2; SUMO1-SIM PPI: -21; FAS TE block: -13

What do the screens show for `Cc1ccc(NC(=O)CN2C(=O)S/C(=C\c3ccc(OCC(=O)O)c(Br)c3)C2=O)cc1`?
LMPTP inh: 3; STEP block: 71*; Scp1 inh: 72*; SUMO1-SIM PPI: 1; FAS TE block: -4; Scp1 confirm: 58*; Scp-1 MG ctr: -16; Scp-1 Tm shift: 1; STEP conf: 61*

How did O=C(CCN1C(=O)/C(=C/c2ccc3c(c2)OCO3)SC1=S)NNC(=O)c1cccnc1 do in these assays?
LMPTP inh: 7; STEP block: 2; Scp1 inh: 62*; SUMO1-SIM PPI: -12; FAS TE block: -4; Scp1 confirm: 46*; Scp-1 MG ctr: -9; Scp-1 Tm shift: 0

How did CCCSc1ccc([C@H]2N[C@@](Cc3ccccc3)(C(=O)OC)[C@H]3C(=O)N(CC)C(=O)[C@@H]23)cc1 do in these assays?
LMPTP inh: 0; STEP block: -2; Scp1 inh: -2; SUMO1-SIM PPI: 3; FAS TE block: 30

How did O=C(O)c1ccc2c(c1)C(=O)N(c1cccc(-c3nc4ccccc4s3)c1)C2=O do in these assays?
LMPTP inh: 4; STEP block: 81*; Scp1 inh: 93*; SUMO1-SIM PPI: -5; FAS TE block: -4; Scp1 confirm: 86*; Scp-1 MG ctr: -6; Scp-1 Tm shift: 5.4*; STEP conf: 47*
